Source: ChEMBL document CHEMBL1154473, “Synthesis, antitumor evaluation and DNA binding studies of novel amidino-benzimidazolyl substituted derivatives of furyl-phenyl- and thienyl-phenyl-acrylates, naphthofurans and naphthothiophenes” (Eur J Med Chem, 2008)
pIC50: −log10 of the molar value.

Legend:
DNA [1] = assay: Binding affinity to calf thymus DNA assessed as relative fluorescence intensity by fluorescence emission spectra analysis relative to control; assay type: nucleic-acid assay; details: Bos taurus
How it was run: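 Fluorimetric titration: portions of ct-DNA (phosphate concentration determined spectroscopically; sonicated, filtered) added to compound in sodium cacodylate buffer pH 7.0, I = 0.05 mol dm-3; excitation 360–374 nm depending on compound to avoid inner filter effects, emission monitored at 400 nm; data corrected for dilution; fluorescence change expressed versus compound/ct-DNA ratio r.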

DNA [2] = assay: Binding affinity to calf thymus DNA assessed as hypochromic effect by UV-vis spectra analysis; assay type: nucleic-acid assay; set-up: concentration or dose not given beside the values; details: Bos taurus
DNA [3] = assay: Binding affinity to calf thymus DNA in sodium cacodylate buffer assessed as melting temperature at compound/DNA ratio 0.1 at pH 7; assay type: nucleic-acid assay; details: Bos taurus
How it was run: (§1)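 ct-DNA dissolved in sodium cacodylate buffer (I = 0.05 mol dm⁻³, pH 7), sonicated, filtered, with concentration taken spectroscopically as phosphate. Absorbance at 260 nm followed against temperature, heating 1 °C/min. Ligand absorbance subtracted and scale normalized. Tm taken as transition midpoint from first-derivative maximum or tangent method. ΔTm = Tm(complex) − Tm(free DNA). Error ±0.5 °C.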

[4] = Antiproliferative activity against human WI38 cells after 72 hrs by MTT assay; assay type: cell-based; details: WI-38, 72 h
How it was run: (§2)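 Cells seeded on day 0 at 1–3 × 10⁴ cells/ml, density set by each line's doubling time. Compounds added in five 10-fold dilutions (10⁻⁸–10⁻⁴ M), freshly prepared on test day, with DMSO solvent control matched to working concentrations. Incubated 72 h, then MTT read-out of dehydrogenase activity in viable cells gives percentage of growth. Four parallel samples per point, three independent experiments.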

HeLa = assay: Antiproliferative activity against human HeLa cells after 72 hrs by MTT assay; assay type: functional, cell-based; how it was run: as §2
MIA PaCa-2 = assay: Antiproliferative activity against human MIAPaCa2 cells after 72 hrs by MTT assay; assay type: functional, cell-based; details: MIA PaCa-2, 72 h; how it was run: as §2
SW-620 = assay: Antiproliferative activity against human SW620 cells after 72 hrs by MTT assay; assay type: functional, cell-based; details: SW-620, 72 h; how it was run: as §2
MCF7 = assay: Antiproliferative activity against human MCF7 cells after 72 hrs by MTT assay; assay type: functional, cell-based; details: MCF7, 72 h; how it was run: as §2
NCI-H460 = assay: Antiproliferative activity against human H460 cells after 72 hrs by MTT assay; assay type: functional, cell-based; details: NCI-H460, 72 h; how it was run: as §2
DNA [5] = assay: Binding affinity to calf thymus DNA in sodium cacodylate buffer assessed as melting temperature at compound/DNA ratio 0.2 at pH 7; assay type: nucleic-acid assay; details: Bos taurus; how it was run: as §1
DNA [6] = assay: Binding affinity to calf thymus DNA in sodium cacodylate buffer assessed as melting temperature at compound/DNA ratio 0.3 at pH 7; assay type: nucleic-acid assay; details: Bos taurus; how it was run: as §1
DNA [7] = assay: Binding affinity to calf thymus DNA in sodium cacodylate buffer at compound/DNA ratio 0.5 pH 7 by fluorimetric titration; assay type: nucleic-acid assay; details: Bos taurus
DNA [8] = assay: Binding affinity to calf thymus DNA in sodium cacodylate buffer at compound/DNA ratio < 0.1 pH 7 by fluorimetric titration; assay type: nucleic-acid assay; details: Bos taurus
How it was run: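 Compound solution in sodium cacodylate buffer (pH 7.0, I = 0.05 mol dm⁻³) titrated with portions of ct-DNA (6.31 × 10⁻³ mol dm⁻³), data corrected for dilution. Excitation at 360–374 nm, chosen per compound to avoid inner filter effects, with emission monitored at 400 nm. Ks and n obtained by non-linear least-squares Scatchard fitting of data at r < 0.1.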

SMILES | Flu intensity (DNA [1]) [a.u.] | Activity (DNA [2]) [%] | ΔTm (DNA [3]) [°C] | pIC50 [4] | pIC50 (HeLa) | pIC50 (MIA PaCa-2) | pIC50 (SW-620) | pIC50 (MCF7) | pIC50 (NCI-H460) | ΔTm (DNA [5]) [°C] | ΔTm (DNA [6]) [°C] | log Ks (DNA [7]) | log Ks (DNA [8])
CCOC(=O)/C(=C/c1ccc(-c2nc3cc(C(=N)NC(C)C)ccc3[nH]2)o1)c1ccc(C#N)cc1 | 161 | 10 | 0.6 | 4.44 | 4.55 | 4.68 | 4.21 | 5.70 | 4.51 | 0.8 | 1.3 | 5.6 | 
COC(=O)/C(=C/c1ccc(-c2nc3cc(C(=N)NC(C)C)ccc3[nH]2)s1)c1ccccc1 | 232 | 18 | 1.7 | < 4.00 | 4.52 | 4.89 | 4.21 | 6.00 | 4.43 | 2.3 | 2.7 |  | 
COC(=O)/C(=C/c1ccc(-c2nc3cc(C(=N)NC(C)C)ccc3[nH]2)o1)c1ccccc1 | 147 | 8 | 0 | 4.89 | 4.77 | 4.72 | 4.85 | 5.05 | 4.89 | 0 | 0 |  | 
CCOC(=O)c1cc2oc(-c3nc4cc(C(=N)NC(C)C)ccc4[nH]3)cc2c2cc(C#N)ccc12 | 282 | 10 | 1 | < 4.00 | 4.14 | 4.21 | 4.07 | 5.22 | < 4.00 | 1.4 | 1.6 |  | 5
COC(=O)c1cc2oc(-c3nc4cc(C(=N)NC(C)C)ccc4[nH]3)cc2c2ccccc12 | 790 | 51 | 1.8 | < 4.00 | 4.74 | 4.68 | 4.46 | 6.00 | 4.74 | 2.6 | 3.8 |  | 4.2
COC(=O)c1cc2sc(-c3nc4cc(C(=N)NC(C)C)ccc4[nH]3)cc2c2ccccc12 | 916 | 15 | 3.9 | 4.15 | 4.82 | 4.80 | 4.54 | 5.70 | 4.62 | 4.9 | 5.8 |  | 4.7
